Source: ChEMBL document CHEMBL2040806, “Synthesis and biological evaluation of analogs of the marine alkaloids granulatimide and isogranulatimide” (Eur J Med Chem, 2012)
The source made the active and inactive calls. No cut-off for these calls is given here.

Columns and labels:
[1] = molecular target: Cyclin-dependent kinase 5/CDK5 activator 1 (Homo sapiens, UniProt Q00535); assay: Inhibition of human recombinant CDK5/p25; assay type: protein-complex assay
In short: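 Human recombinant CDK5/p25 assayed in triplicate in buffer C with 1 mg/ml histone H1 at 30 °C, 15 µM ATP final. Activity as % of uninhibited control after blank subtraction; IC50 from dose-response curves.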

PC-3 = assay: Cytotoxicity against human PC3 cells after 72 hrs by MTT assay; assay type: functional, cell-based; conditions: PC-3, 72 h
A549 [2] = assay: Cytotoxicity against human A549 cells after 72 hrs by MTT assay; assay type: functional, cell-based; conditions: A549, 72 h
LoVo = assay: Cytotoxicity against human LoVo cells after 72 hrs by MTT assay; assay type: functional, cell-based
[3] = Inhibition of porcine brain CK1delta/epsilon using CKS peptide as substrate; design: species or system Sus scrofa
[4] = molecular target: Glycogen synthase kinase-3 (Sus scrofa, UniProt B2LUN4+I6LNT8); assay: Inhibition of porcine brain GSK3alpha/beta using GS1 as substrate
[5] = Cytotoxicity against human Hs683 cells after 72 hrs by MTT assay; assay type: functional, cell-based; conditions: Hs 683, 72 h
[6] = molecular target: Dual specificity tyrosine-phosphorylation-regulated kinase 1A (Rattus norvegicus, UniProt Q63470); assay: Inhibition of GST-fused rat recombinant DYRK1A expressed in Escherichia coli using Woodtide as substrate and [gamma-33P] after 30 mins by scintillation counting
[7] = Cytotoxicity against p53-mutant human U373 cells after 72 hrs by MTT assay; assay type: functional, cell-based, U-373MG ATCC; conditions: U373 MG
[8] = molecular target: Dual specificity protein kinase CLK1 (Mus musculus, UniProt P22518); assay: Inhibition of GST-fused mouse recombinant CLK1 expressed in Escherichia coli using RS peptide as substrate
Dual specificity protein kinase CLK1, sequence (P22518 whole entry, the tested form may be a part): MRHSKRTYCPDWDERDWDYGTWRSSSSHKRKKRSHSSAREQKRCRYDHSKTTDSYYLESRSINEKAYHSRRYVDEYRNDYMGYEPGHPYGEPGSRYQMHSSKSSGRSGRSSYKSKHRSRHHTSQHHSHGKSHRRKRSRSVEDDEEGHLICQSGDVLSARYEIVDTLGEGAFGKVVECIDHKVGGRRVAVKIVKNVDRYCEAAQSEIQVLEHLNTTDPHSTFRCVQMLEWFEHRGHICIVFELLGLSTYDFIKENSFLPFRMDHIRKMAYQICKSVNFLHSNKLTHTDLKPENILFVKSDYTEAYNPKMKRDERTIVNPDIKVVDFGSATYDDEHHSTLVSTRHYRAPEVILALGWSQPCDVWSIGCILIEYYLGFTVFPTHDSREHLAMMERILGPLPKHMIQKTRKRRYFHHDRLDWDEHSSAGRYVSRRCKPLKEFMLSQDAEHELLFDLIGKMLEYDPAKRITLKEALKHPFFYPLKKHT
In short: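 Blanks subtracted, activity as % of uninhibited maximum, DMSO dilution controls, IC50 from dose-response curves.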

B16-F10 = assay: Cytotoxicity against mouse B16F10 cells after 72 hrs by MTT assay; assay type: functional, cell-based; conditions: B16-F10, 72 h
[9] = Cytotoxicity against human OE21 cells after 72 hrs by MTT assay; assay type: functional, cell-based; conditions: OE21, 72 h
MCF7 = assay: Cytotoxicity against human MCF7 cells after 72 hrs by MTT assay; assay type: functional, cell-based; conditions: MCF7, 72 h
A549 [10] = assay: Cytostatic activity against human A549 cells after 72 hrs by quantitative videomicroscopic analysis; assay type: functional, cell-based
HCT-116 [11] = assay: Cell cycle arrest in p53 double-mutant human HCT116 cells assessed as mitotic index after 24 hrs by flow cytometric analysis; assay type: functional; design: concentration or dose not given beside the values
In short: (§1)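 HCT116 p53-/- cells pretreated with etoposide for 1 h, then released into drug-free medium with or without inhibitor for 23 h; nocodazole added to trap cells exiting G2/M. Mitotic cells scored by phospho-histone H3 labeling and DNA content (propidium iodide) by flow cytometry.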

HCT-116 [12] = assay: Cell cycle arrest in p53 double-mutant human HCT116 cells assessed as mitotic index at 300 nM after 24 hrs by flow cytometric analysis; assay type: functional; in short: as §1

Cyclin-dependent kinase 5/CDK5 activator 1, sequence (Q00535 whole entry): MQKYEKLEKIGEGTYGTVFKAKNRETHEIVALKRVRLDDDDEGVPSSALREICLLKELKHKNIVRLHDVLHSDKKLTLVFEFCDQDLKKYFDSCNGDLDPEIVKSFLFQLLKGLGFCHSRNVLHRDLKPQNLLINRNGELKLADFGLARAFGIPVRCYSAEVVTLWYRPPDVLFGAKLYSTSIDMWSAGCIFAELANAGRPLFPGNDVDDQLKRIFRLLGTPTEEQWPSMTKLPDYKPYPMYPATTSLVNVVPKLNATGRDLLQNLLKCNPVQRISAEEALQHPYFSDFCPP
Cyclin-dependent kinase 5/CDK5 activator 1, sequence (Q15078 whole entry, further chain): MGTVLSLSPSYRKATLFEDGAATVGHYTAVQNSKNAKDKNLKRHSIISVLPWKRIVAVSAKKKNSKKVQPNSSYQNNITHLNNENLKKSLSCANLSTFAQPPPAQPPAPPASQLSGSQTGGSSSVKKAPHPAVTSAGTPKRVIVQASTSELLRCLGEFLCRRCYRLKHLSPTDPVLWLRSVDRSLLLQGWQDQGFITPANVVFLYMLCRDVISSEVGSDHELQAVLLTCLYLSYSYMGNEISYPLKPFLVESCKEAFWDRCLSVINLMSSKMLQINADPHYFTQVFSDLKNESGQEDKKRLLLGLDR

IC50 [1] [µM] | IC50 [3] [µM] | IC50 [4] [µM] | IC50 [6] [µM] | IC50 [8] [µM] | Structure (SMILES) | IC50 (PC-3) [µM] | IC50 (A549 [2]) [µM] | IC50 (LoVo) [µM] | IC50 [5] [µM] | IC50 [7] [µM] | IC50 (B16-F10) [µM] | IC50 [9] [µM] | IC50 (MCF7) [µM] | Activity (A549 [10]) | Activity (HCT-116 [11]) [%] | Activity (HCT-116 [12]) [%]
0.91 | 2.6 | 0.9 | 1.7 | 0.42 | O=C1NC(=O)c2c1c1[nH]ncc1c1[nH]c3ccccc3c21 | > 100 | > 100 | 44 | 93 | > 100 | 75 |  |  |  |  | 
 |  |  |  |  | COc1ccc2[nH]c(-n3cccn3)cc2c1 | > 100 | > 100 | 70 | 69 | > 100 | > 100 | > 100 | > 100 |  |  | 
 |  |  |  |  | COc1ccc2[nH]c(-c3ccc[nH]3)c(C3CC(=O)N(C)C3=O)c2c1 (configuration not stated) | 37 | 7 | 25 | 28 | 10 | 6 | 42 | 7 | Active |  | 
 |  |  |  |  | COc1ccc2[nH]c3c(c4c(n5cccc35)C(=O)N(C)C4=O)c2c1 | 64 | 36 | 40 | 72 | 28 | 27 | > 100 | 36 |  |  | 
2.1 | 10 | 0.57 | 1.3 | 0.52 | O=C1NC(=O)c2c1c1c3ccccc3[nH]c1c1cccn21 | 50 | 18 | 11 | 52 | 33 | 19 | 75 | 49 | Active | 9.6 | 
> 10 | > 10 | 0.7 | > 10 | > 10 | COc1ccc2[nH]c3c(c4c(c5ccnn53)C(=O)NC4=O)c2c1 | > 100 | 8 | 34 | 22 | > 100 |  | 35 |  |  |  | 
> 10 | 7.1 | 0.045 | > 10 | 3.5 | Cc1ccc2[nH]c3c(c4c(c5ccnn53)C(=O)NC4=O)c2c1 | 75 | 8 | 4 | 64 | 57 | 37 | 5 | 9 |  | 13.9 | 
 |  |  |  |  | O=C1NC(=O)c2c1c1c3ccccc3[nH]c1n1cncc21 [ISOGRANULATIMIDE] | 91 | 79 | 62 | > 100 | > 100 | 35 |  | 99 |  | 17.2 | 
7.5 | > 10 | 1.7 | 8.3 | 1.5 | Cc1ccc2[nH]c3c(c4c(n5cccc35)C(=O)NC4=O)c2c1 | 75 | 14 | 52 | 45 | 22 | 15 | > 100 | 42 |  |  | 
0.31 | 0.23 | 0.17 | 1.4 | 0.13 | Cc1ccc2[nH]c3c4cn[nH]c4c4c(c3c2c1)C(=O)NC4=O | > 100 | > 100 | 5 | > 100 | > 100 | 2 |  |  |  | 0 | 
 |  |  |  |  | Cc1ccc2[nH]c(-c3ccc[nH]3)cc2c1 |  |  |  |  |  |  |  |  |  | 5 | 
 |  |  |  |  | NC(=O)Nc1cc(-c2cccc(F)c2)sc1C(=O)N[C@H]1CCCNC1 [AZD-7762] |  |  |  |  |  |  |  |  |  |  | 75
 |  |  |  |  | COc1ccc2[nH]c(-c3ccc[nH]3)cc2c1 | 26 | 55 | 26 | 50 | 43 | 61 | 33 | 84 |  | 8.3 | 
 |  |  |  |  | Cc1ccc2[nH]c(-n3cccn3)c(C3=C(Br)C(=O)NC3=O)c2c1 | 26 | 29 | 27 | 29 | 27 | 8 | 28 | 15 |  | 5.5 | 
> 10 | > 10 | 1.7 | > 10 | 10 | COc1ccc2[nH]c3c(c4c(n5cccc35)C(=O)NC4=O)c2c1 | 66 | 26 | 39 | 58 | 26 | 22 | 37 | 35 |  |  | 
 |  |  |  |  | COc1ccc2[nH]c3c4cn[nH]c4c4c(c3c2c1)C(=O)NC4=O | > 100 | > 100 | 42 | 45 | 51 | 37 |  |  |  |  | 
 |  |  |  |  | Cc1ccc2[nH]c(-c3ccc[nH]3)c(C3CC(=O)NC3=O)c2c1 (configuration not stated) | 11 | 20 | 4 | 8 | 5 | 0.5 | > 100 | 29 |  |  | 
 |  |  |  |  | c1ccc2[nH]c(-n3cccn3)cc2c1 | > 100 | > 100 | 86 | > 100 | > 100 | > 100 | > 100 | > 100 |  |  | 
 |  |  |  |  | O=C1NC(=O)c2c1c1[nH]cnc1c1[nH]c3ccccc3c21 [GRANULATIMIDE] | 11 | 18 | 3 | 23 | 6 | 5 |  | 46 |  | 19.4 | 
 |  |  |  |  | O=C1CC(c2c(-c3ccc[nH]3)[nH]c3ccccc23)C(=O)N1 (configuration not stated) | 9 | 8 | 8 | 25 | 4 | 2 | 67 | 35 | Active |  | 
 |  |  |  |  | COc1ccc2[nH]c(-c3ccc[nH]3)c(C3CC(=O)NC3=O)c2c1 (configuration not stated) | 6 | 4 | 4 | 6 | 15 | 0.6 | 53 | 19 |  |  | 
2.6 | 1.1 | 0.42 | 0.2 | 0.26 | O=C1NC(=O)c2c1c1c3cc(O)ccc3[nH]c1c1cccn21 | > 100 | > 100 | 99 | > 100 | > 100 | 93 | > 100 | > 100 |  |  | 
4 | 3.2 | 0.49 | 2.1 | 0.3 | O=C1NC(=O)c2c1c1c3ccccc3[nH]c1n1nccc21 | 22 | 8 | 0.4 | 3 | 0.2 | 25 | 2 | 25 |  | 23.9 | 
 |  |  |  |  | O=C1NC(=O)C(c2c(-n3cccn3)[nH]c3ccccc23)=C1Br | 27 | 25 | 24 | 29 | 27 | 13 | 27 | 27 |  |  | 
0.51 | 0.16 | 0.041 | 0.18 | 0.09 | O=C1NC(=O)c2c1c1c3cc(O)ccc3[nH]c1n1nccc21 | 36 | 15 | 7 | 23 | 8 | 7 |  |  |  | 3.9 | 
 |  |  |  |  | COc1ccc2[nH]c(-n3cccn3)c(C3=C(Br)C(=O)NC3=O)c2c1 | 26 | 29 | 26 | 30 | 27 | 8 | 30 | 11 |  |  | 
 |  |  |  |  | Cc1ccc2[nH]c(-n3cccn3)cc2c1 | > 100 | > 100 | 87 | > 100 | > 100 | > 100 | > 100 | > 100 |  |  | 
